In ChEMBL document CHEMBL5058577, “EUbOPEN Chemogenomics Library 2 (Multiplex)” (2022):

System: HEK-293T
Assay: Multiplex assay against HEK293T
Format: toxicity, cell-based
Details: human
In short: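 Values for tubulin, mitochondrial-mass and membrane-permeability phenotypes are per cents of cells with healthy nuclei. These cells were identified by CellPathfinder machine-learning gating of live cells that had been stained at seeding with Hoechst33342, BioTracker Green Microtubule Cytoskeleton Dye, MitoTracker Red and Annexin V Alexa Fluor 680 and imaged on a CQ1 microscope at 37°C and 5% CO2 after compound addition. The gating first set Hoechst high-intensity objects apart from normal cells, then split normal cells into healthy, pyknosed or fragmented nuclei, and pyknosed cells into mitotic or apoptotic.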

[1] = 12 h, 1 µM, compound concentration 1 uM, replicate 1
[2] = 12 h, 1 µM, compound concentration 1 uM, replicate 2
[3] = 12 h, 10 µM, compound concentration 10 uM, replicate 1
[4] = 12 h, 10 µM, compound concentration 10 uM, replicate 2
[5] = 24 h, 1 µM, compound concentration 1 uM, replicate 1
[6] = 24 h, 1 µM, compound concentration 1 uM, replicate 2
[7] = 24 h, 10 µM, compound concentration 10 uM, replicate 1
[8] = 24 h, 10 µM, compound concentration 10 uM, replicate 2
[9] = 48 h, 1 µM, compound concentration 1 uM, replicate 1
[10] = 48 h, 1 µM, compound concentration 1 uM, replicate 2
[11] = 48 h, 10 µM, compound concentration 10 uM, replicate 1
[12] = 48 h, 10 µM, compound concentration 10 uM, replicate 2

SMILES: CC(C)(C)c1cc(NC(=O)Nc2ccc(-c3cn4c(n3)sc3cc(OCCN5CCOCC5)ccc34)cc2)no1 [QUIZARTINIB]
- Population Apoptotic (%) [1]: 27%
- Population Fragmented Nuclei (%) [1]: 5%
- Population Healthy Nuclei (%) [1]: 83%
- Population Hoechst High Intensity Objects (%) [1]: 10%
- Population Membrane Permeable-Phenotype (%) [1]: 0%
- Population Mitochondria Different-Phenotype (%) [1]: 40%
- Population Mitotic Cells (%) [1]: 72%
- Population Normal (%) [1]: 89%
- Population Pyknosed Nuclei (%) [1]: 11%
- Population Tubulin-Different-Phenotype (%) [1]: 35%
- Total Cell Count [1]: 377
- Population Apoptotic (%) [2]: 34%
- Population Healthy Nuclei (%) [2]: 80%
- Population Hoechst High Intensity Objects (%) [2]: 6%
- Population Mitochondria Different-Phenotype (%) [2]: 58%
- Population Mitotic Cells (%) [2]: 65%
- Population Normal (%) [2]: 93%
- Population Pyknosed Nuclei (%) [2]: 14%
- Population Tubulin-Different-Phenotype (%) [2]: 26%
- Total Cell Count [2]: 345
- Population Apoptotic (%) [3]: 53%
- Population Fragmented Nuclei (%) [3]: 7%
- Population Healthy Nuclei (%) [3]: 71%
- Population Hoechst High Intensity Objects (%) [3]: 23%
- Population Membrane Permeable-Phenotype (%) [3]: 0%
- Population Mitochondria Different-Phenotype (%) [3]: 78%
- Population Mitotic Cells (%) [3]: 46%
- Population Normal (%) [3]: 76%
- Population Pyknosed Nuclei (%) [3]: 21%
- Population Tubulin-Different-Phenotype (%) [3]: 68%
- Total Cell Count [3]: 324
- Population Apoptotic (%) [4]: 73%
- Population Hoechst High Intensity Objects (%) [4]: 12%
- Population Mitochondria Different-Phenotype (%) [4]: 81%
- Population Mitotic Cells (%) [4]: 26%
- Population Normal (%) [4]: 87%
- Population Tubulin-Different-Phenotype (%) [4]: 63%
- Total Cell Count [4]: 293
- Population Apoptotic (%) [5]: 41%
- Population Fragmented Nuclei (%) [5]: 7%
- Population Healthy Nuclei (%) [5]: 84%
- Population Hoechst High Intensity Objects (%) [5]: 6%
- Population Membrane Permeable-Phenotype (%) [5]: 0%
- Population Mitochondria Different-Phenotype (%) [5]: 26%
- Population Mitotic Cells (%) [5]: 58%
- Population Normal (%) [5]: 93%
- Population Pyknosed Nuclei (%) [5]: 7%
- Population Tubulin-Different-Phenotype (%) [5]: 21%
- Total Cell Count [5]: 491
- Population Apoptotic (%) [6]: 38%
- Population Fragmented Nuclei (%) [6]: 5%
- Population Hoechst High Intensity Objects (%) [6]: 4%
- Population Mitochondria Different-Phenotype (%) [6]: 40%
- Population Mitotic Cells (%) [6]: 61%
- Population Normal (%) [6]: 95%
- Population Pyknosed Nuclei (%) [6]: 10%
- Population Tubulin-Different-Phenotype (%) [6]: 17%
- Total Cell Count [6]: 440
- Population Apoptotic (%) [7]: 62%
- Population Fragmented Nuclei (%) [7]: 8%
- Population Healthy Nuclei (%) [7]: 79%
- Population Hoechst High Intensity Objects (%) [7]: 16%
- Population Membrane Permeable-Phenotype (%) [7]: 0%
- Population Mitochondria Different-Phenotype (%) [7]: 63%
- Population Mitotic Cells (%) [7]: 37%
- Population Normal (%) [7]: 83%
- Population Pyknosed Nuclei (%) [7]: 12%
- Population Tubulin-Different-Phenotype (%) [7]: 57%
- Total Cell Count [7]: 413
- Population Apoptotic (%) [8]: 69%
- Population Fragmented Nuclei (%) [8]: 9%
- Population Healthy Nuclei (%) [8]: 78%
- Population Hoechst High Intensity Objects (%) [8]: 9%
- Population Mitochondria Different-Phenotype (%) [8]: 75%
- Population Mitotic Cells (%) [8]: 30%
- Population Normal (%) [8]: 90%
- Population Pyknosed Nuclei (%) [8]: 11%
- Population Tubulin-Different-Phenotype (%) [8]: 50%
- Total Cell Count [8]: 321
- Population Apoptotic (%) [9]: 21%
- Population Fragmented Nuclei (%) [9]: 12%
- Population Healthy Nuclei (%) [9]: 80%
- Population Hoechst High Intensity Objects (%) [9]: 3%
- Population Membrane Permeable-Phenotype (%) [9]: 2%
- Population Mitochondria Different-Phenotype (%) [9]: 11%
- Population Mitotic Cells (%) [9]: 78%
- Population Normal (%) [9]: 96%
- Population Pyknosed Nuclei (%) [9]: 6%
- Population Tubulin-Different-Phenotype (%) [9]: 15%
- Total Cell Count [9]: 851
- Population Fragmented Nuclei (%) [10]: 10%
- Population Healthy Nuclei (%) [10]: 82%
- Population Hoechst High Intensity Objects (%) [10]: 2%
- Population Membrane Permeable-Phenotype (%) [10]: 0%
- Population Mitochondria Different-Phenotype (%) [10]: 24%
- Population Normal (%) [10]: 97%
- Population Tubulin-Different-Phenotype (%) [10]: 18%
- Total Cell Count [10]: 566
- Population Apoptotic (%) [11]: 57%
- Population Fragmented Nuclei (%) [11]: 9%
- Population Healthy Nuclei (%) [11]: 77%
- Population Hoechst High Intensity Objects (%) [11]: 9%
- Population Membrane Permeable-Phenotype (%) [11]: 1%
- Population Mitochondria Different-Phenotype (%) [11]: 40%
- Population Mitotic Cells (%) [11]: 42%
- Population Normal (%) [11]: 90%
- Population Pyknosed Nuclei (%) [11]: 12%
- Population Tubulin-Different-Phenotype (%) [11]: 35%
- Total Cell Count [11]: 583
- Population Apoptotic (%) [12]: 58%
- Population Fragmented Nuclei (%) [12]: 11%
- Population Healthy Nuclei (%) [12]: 73%
- Population Hoechst High Intensity Objects (%) [12]: 12%
- Population Membrane Permeable-Phenotype (%) [12]: 0%
- Population Mitochondria Different-Phenotype (%) [12]: 59%
- Population Mitotic Cells (%) [12]: 41%
- Population Normal (%) [12]: 87%
- Population Pyknosed Nuclei (%) [12]: 14%
- Population Tubulin-Different-Phenotype (%) [12]: 37%
- Total Cell Count [12]: 392

SMILES: O=C(NCCN1CCC(n2c(=O)[nH]c3cc(Cl)ccc32)CC1)c1ccc(F)cc1 [HALOPEMIDE]
- Population Apoptotic (%) [1]: 46%
- Population Fragmented Nuclei (%) [1]: 5%
- Population Healthy Nuclei (%) [1]: 81%
- Population Hoechst High Intensity Objects (%) [1]: 7%
- Population Membrane Permeable-Phenotype (%) [1]: 0%
- Population Mitochondria Different-Phenotype (%) [1]: 54%
- Population Mitotic Cells (%) [1]: 53%
- Population Normal (%) [1]: 92%
- Population Pyknosed Nuclei (%) [1]: 13%
- Population Tubulin-Different-Phenotype (%) [1]: 42%
- Total Cell Count [1]: 334
- Population Apoptotic (%) [2]: 43%
- Population Healthy Nuclei (%) [2]: 79%
- Population Hoechst High Intensity Objects (%) [2]: 10%
- Population Mitochondria Different-Phenotype (%) [2]: 62%
- Population Mitotic Cells (%) [2]: 56%
- Population Normal (%) [2]: 89%
- Population Pyknosed Nuclei (%) [2]: 15%
- Population Tubulin-Different-Phenotype (%) [2]: 29%
- Total Cell Count [2]: 373
- Population Apoptotic (%) [3]: 39%
- Population Fragmented Nuclei (%) [3]: 5%
- Population Healthy Nuclei (%) [3]: 74%
- Population Hoechst High Intensity Objects (%) [3]: 14%
- Population Membrane Permeable-Phenotype (%) [3]: 0%
- Population Mitochondria Different-Phenotype (%) [3]: 76%
- Population Mitotic Cells (%) [3]: 60%
- Population Normal (%) [3]: 85%
- Population Pyknosed Nuclei (%) [3]: 20%
- Population Tubulin-Different-Phenotype (%) [3]: 68%
- Total Cell Count [3]: 460
- Population Apoptotic (%) [4]: 65%
- Population Fragmented Nuclei (%) [4]: 6%
- Population Healthy Nuclei (%) [4]: 72%
- Population Hoechst High Intensity Objects (%) [4]: 13%
- Population Membrane Permeable-Phenotype (%) [4]: 1%
- Population Mitochondria Different-Phenotype (%) [4]: 84%
- Population Mitotic Cells (%) [4]: 34%
- Population Normal (%) [4]: 86%
- Population Pyknosed Nuclei (%) [4]: 21%
- Population Tubulin-Different-Phenotype (%) [4]: 59%
- Total Cell Count [4]: 319
- Population Apoptotic (%) [5]: 40%
- Population Fragmented Nuclei (%) [5]: 7%
- Population Healthy Nuclei (%) [5]: 79%
- Population Hoechst High Intensity Objects (%) [5]: 3%
- Population Membrane Permeable-Phenotype (%) [5]: 1%
- Population Mitochondria Different-Phenotype (%) [5]: 35%
- Population Mitotic Cells (%) [5]: 59%
- Population Normal (%) [5]: 96%
- Population Pyknosed Nuclei (%) [5]: 12%
- Population Tubulin-Different-Phenotype (%) [5]: 24%
- Total Cell Count [5]: 471
- Population Fragmented Nuclei (%) [6]: 9%
- Population Hoechst High Intensity Objects (%) [6]: 6%
- Population Membrane Permeable-Phenotype (%) [6]: 0%
- Population Mitochondria Different-Phenotype (%) [6]: 37%
- Population Normal (%) [6]: 93%
- Population Pyknosed Nuclei (%) [6]: 11%
- Population Tubulin-Different-Phenotype (%) [6]: 21%
- Total Cell Count [6]: 508
- Population Apoptotic (%) [7]: 27%
- Population Fragmented Nuclei (%) [7]: 8%
- Population Healthy Nuclei (%) [7]: 72%
- Population Hoechst High Intensity Objects (%) [7]: 8%
- Population Membrane Permeable-Phenotype (%) [7]: 1%
- Population Mitochondria Different-Phenotype (%) [7]: 63%
- Population Mitotic Cells (%) [7]: 72%
- Population Normal (%) [7]: 91%
- Population Pyknosed Nuclei (%) [7]: 19%
- Population Tubulin-Different-Phenotype (%) [7]: 64%
- Total Cell Count [7]: 580
- Population Apoptotic (%) [8]: 64%
- Population Fragmented Nuclei (%) [8]: 9%
- Population Healthy Nuclei (%) [8]: 70%
- Population Membrane Permeable-Phenotype (%) [8]: 0%
- Population Mitochondria Different-Phenotype (%) [8]: 78%
- Population Mitotic Cells (%) [8]: 35%
- Population Pyknosed Nuclei (%) [8]: 20%
- Population Tubulin-Different-Phenotype (%) [8]: 62%
- Total Cell Count [8]: 361
- Population Apoptotic (%) [9]: 30%
- Population Fragmented Nuclei (%) [9]: 13%
- Population Healthy Nuclei (%) [9]: 79%
- Population Hoechst High Intensity Objects (%) [9]: 1%
- Population Membrane Permeable-Phenotype (%) [9]: 1%
- Population Mitochondria Different-Phenotype (%) [9]: 21%
- Population Mitotic Cells (%) [9]: 69%
- Population Normal (%) [9]: 98%
- Population Pyknosed Nuclei (%) [9]: 6%
- Population Tubulin-Different-Phenotype (%) [9]: 16%
- Total Cell Count [9]: 841
- Population Apoptotic (%) [10]: 28%
- Population Hoechst High Intensity Objects (%) [10]: 3%
- Population Membrane Permeable-Phenotype (%) [10]: 0%
- Population Mitotic Cells (%) [10]: 71%
- Population Normal (%) [10]: 96%
- Population Pyknosed Nuclei (%) [10]: 7%
- Population Tubulin-Different-Phenotype (%) [10]: 10%
- Total Cell Count [10]: 675
- Population Apoptotic (%) [11]: 37%
- Population Fragmented Nuclei (%) [11]: 14%
- Population Healthy Nuclei (%) [11]: 72%
- Population Hoechst High Intensity Objects (%) [11]: 8%
- Population Membrane Permeable-Phenotype (%) [11]: 1%
- Population Mitochondria Different-Phenotype (%) [11]: 57%
- Population Mitotic Cells (%) [11]: 62%
- Population Normal (%) [11]: 91%
- Population Pyknosed Nuclei (%) [11]: 12%
- Population Tubulin-Different-Phenotype (%) [11]: 55%
- Total Cell Count [11]: 706
- Population Apoptotic (%) [12]: 60%
- Population Healthy Nuclei (%) [12]: 74%
- Population Hoechst High Intensity Objects (%) [12]: 6%
- Population Mitochondria Different-Phenotype (%) [12]: 64%
- Population Mitotic Cells (%) [12]: 40%
- Population Normal (%) [12]: 93%
- Population Pyknosed Nuclei (%) [12]: 11%
- Total Cell Count [12]: 531
